What all share (format): functional
For assay [1], the system named is Staphylococcus aureus. The assay is described as follows: Antibacterial activity against Staphylococcus aureus NCIM 5021 at 100 ug/disk after 24 hrs by agar disc-diffusion method. Conditions: NCIM 5021, 24 h, read-out: DIZ. The gist of the method:
(§1)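 Sterile 6 mm filter-paper discs are soaked in compound solution in DMSO and placed on nutrient agar plates already inoculated with each organism. Plates are incubated at 37 °C. The diameter of the growth-inhibition zone is read after 24 h for bacteria and after 48 h for fungi.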
A general note: A growth-free zone around the sample is the usual read-out of agar diffusion tests.

Assay [2] deals with Bacillus subtilis. The assay is described as follows: Antibacterial activity against Bacillus subtilis NCIM 2063 at 100 ug/disk after 24 hrs by agar disc-diffusion method. Particulars: NCIM 2063, 24 h, read-out: DIZ. In a few lines:
as §1

Assay [3] deals with Klebsiella pneumoniae. The assay is described as follows: Antibacterial activity against Klebsiella pneumoniae NCIM 2957 at 100 ug/disk after 24 hrs by agar disc-diffusion method. Particulars: NCIM 2957, 24 h, read-out: DIZ. The gist of the method: as §1
Assay [4] relates to Proteus vulgaris. The assay is described as follows: Antibacterial activity against Proteus vulgaris NCIM 2027 at 100 ug/disk after 24 hrs by agar disc-diffusion method. Conditions: NCIM 2027, 24 h, read-out: DIZ. The gist of the method: as §1
The subject of assay [5] is Fusarium solani. The assay is described as follows: Antifungal activity against Fusarium solani NCIM 1330 at 100 ug/disk after 48 hrs by agar disc-diffusion method. Conditions: NCIM 1330, 48 h, read-out: DIZ. The gist of the method: as §1
Assay [6] concerns Curvularia lunata. The assay is described as follows: Antifungal activity against Curvularia lunata NCIM 716 at 100 ug/disk after 48 hrs by agar disc-diffusion method. Particulars: NCIM 716, 48 h, read-out: DIZ. The gist of the method: as §1
For assay [7], the system named is Aspergillus niger. The assay is described as follows: Antifungal activity against Aspergillus niger NCIM 596 at 100 ug/disk after 48 hrs by agar disc-diffusion method. Conditions: NCIM 596, 48 h, read-out: DIZ. In a few lines: as §1
Assay [8] concerns Staphylococcus aureus. The assay is described as follows: Antibacterial activity against Staphylococcus aureus NCIM 5021 at 200 ug/disk after 24 hrs by agar disc-diffusion method. Conditions: NCIM 5021, 24 h, read-out: DIZ. In a few lines:
as §1

Assay [9] has as its system Bacillus subtilis. The assay is described as follows: Antibacterial activity against Bacillus subtilis NCIM 2063 at 200 ug/disk after 24 hrs by agar disc-diffusion method. Conditions: NCIM 2063, 24 h, read-out: DIZ. In a few lines: as §1
Assay [10] concerns Klebsiella pneumoniae. The assay is described as follows: Antibacterial activity against Klebsiella pneumoniae NCIM 2957 at 200 ug/disk after 24 hrs by agar disc-diffusion method. Particulars: NCIM 2957, 24 h, read-out: DIZ. The gist of the method: as §1
Assay [11] concerns Proteus vulgaris. The assay is described as follows: Antibacterial activity against Proteus vulgaris NCIM 2027 at 200 ug/disk after 24 hrs by agar disc-diffusion method. Conditions: NCIM 2027, 24 h, read-out: DIZ. The gist of the method: as §1
Assay [12] deals with Fusarium solani. The assay is described as follows: Antifungal activity against Fusarium solani NCIM 1330 at 200 ug/disk after 48 hrs by agar disc-diffusion method. Conditions: NCIM 1330, 48 h, read-out: DIZ. In a few lines: as §1
Assay [13] has as its system Curvularia lunata. The assay is described as follows: Antifungal activity against Curvularia lunata NCIM 716 at 200 ug/disk after 48 hrs by agar disc-diffusion method. Particulars: NCIM 716, 48 h, read-out: DIZ. In a few lines:
as §1

For assay [14], the system named is Aspergillus niger. The assay is described as follows: Antifungal activity against Aspergillus niger NCIM 596 at 200 ug/disk after 48 hrs by agar disc-diffusion method. Conditions: NCIM 596, 48 h, read-out: DIZ. The gist of the method:
as §1

In assay [15] the test system is Staphylococcus aureus. The assay is described as follows: Antibacterial activity against Staphylococcus aureus NCIM 5021 after 24 hrs by microdilution susceptibility method. Particulars: NCIM 5021, 24 h. In a few lines:
(§2)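 This is a microdilution susceptibility test. Organism suspensions are inoculated into wells holding the dilution series, then incubated at 36 °C for 24 h (bacteria) or 48 h (fungi). MIC is the lowest concentration giving no turbidity, i.e. complete inhibition of visible growth.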
(In general: In broth dilution the organism is exposed to a series of concentrations in liquid medium.)

Assay [16] deals with Bacillus subtilis. The assay is described as follows: Antibacterial activity against Bacillus subtilis NCIM 2063 after 24 hrs by microdilution susceptibility method. Particulars: NCIM 2063, 24 h. In a few lines: as §2
For assay [17], the system named is Klebsiella pneumoniae. The assay is described as follows: Antibacterial activity against Klebsiella pneumoniae NCIM 2957 after 24 hrs by microdilution susceptibility method. Particulars: NCIM 2957, 24 h. The gist of the method: as §2
For assay [18], the system named is Proteus vulgaris. The assay is described as follows: Antibacterial activity against Proteus vulgaris NCIM 2027 after 24 hrs by microdilution susceptibility method. Conditions: NCIM 2027, 24 h. The gist of the method:
as §2

The subject of assay [19] is Fusarium solani. The assay is described as follows: Antifungal activity against Fusarium solani NCIM 1330 after 48 hrs by microdilution susceptibility method. Conditions: NCIM 1330, 48 h. In a few lines:
as §2

The test system of assay [20] is Curvularia lunata. The assay is described as follows: Antifungal activity against Curvularia lunata NCIM 716 after 48 hrs by microdilution susceptibility method. Conditions: NCIM 716, 48 h. In a few lines:
as §2

Assay [21] has as its system Aspergillus niger. The assay is described as follows: Antifungal activity against Aspergillus niger NCIM 596 after 48 hrs by microdilution susceptibility method. Conditions: NCIM 596, 48 h. In a few lines: as §2

From ChEMBL document CHEMBL1137737, “Synthesis, antimicrobial and cytotoxic activities of 1,3,4-oxadiazoles, 1,3,4-thiadiazoles and 1,2,4-triazoles” (Eur J Med Chem, 2009) come the findings set out here.

A word on the MIC: it is the lowest concentration that inhibits growth of the organism.

≈ marks a conversion by molar mass, not a printed value.

On to `O=S(=O)(Cc1ccc(Cl)cc1)Cc1nnc(-c2ccccc2Cl)s1`, for which the zone of inhibition at 100 µg/disc with Staphylococcus aureus [1] came out at 29 mm; with Bacillus subtilis [2], 27 mm; in the assay with Klebsiella pneumoniae [3], 20 mm; with Proteus vulgaris [4] it was 20 mm; with Fusarium solani [5] it was 28 mm; in the assay with Curvularia lunata [6], 25 mm. In addition, the zone of inhibition at 100 µg/disc in the assay with Aspergillus niger [7] came to 20 mm. Moreover, the zone of inhibition at 200 µg/disc came out at 33 mm in the assay on Staphylococcus aureus [8]; 31 mm in the assay on Bacillus subtilis [9]; 24 mm in the assay on Klebsiella pneumoniae [10]; 23 mm in the assay with Proteus vulgaris [11]; 31 mm in the assay on Fusarium solani [12]; 27 mm in the assay on Curvularia lunata [13]. Besides, in the assay with Aspergillus niger [14], the zone of inhibition at 200 µg/disc was 23 mm. Besides, the MIC with Staphylococcus aureus [15] amounted to 50 µg/mL (≈ 125 µM); in the assay with Bacillus subtilis [16], 100 µg/mL (≈ 250 µM); against Klebsiella pneumoniae [17] it was 100 µg/mL (≈ 250 µM); in the assay with Proteus vulgaris [18], 200 µg/mL (≈ 501 µM); in the assay with Fusarium solani [19] it was 100 µg/mL (≈ 250 µM); in the assay on Curvularia lunata [20], 100 µg/mL (≈ 250 µM). Besides, the MIC against Aspergillus niger [21] was 100 µg/mL (≈ 250 µM).

Turning to `O=S(=O)(Cc1ccc(Cl)cc1)Cc1nnc(-c2ccccc2)s1`, the zone of inhibition at 100 µg/disc in the assay with Staphylococcus aureus [1] worked out at 28 mm; in the assay on Bacillus subtilis [2] it was 24 mm; in the assay with Klebsiella pneumoniae [3] it was 19 mm; in the assay with Proteus vulgaris [4], 17 mm; in the assay on Fusarium solani [5], 24 mm; in the assay on Curvularia lunata [6], 23 mm. Moreover, the zone of inhibition at 100 µg/disc with Aspergillus niger [7] is 17 mm. The zone of inhibition at 200 µg/disc worked out at 30 mm in the assay with Staphylococcus aureus [8]; 28 mm in the assay on Bacillus subtilis [9]; 23 mm in the assay on Klebsiella pneumoniae [10]; 22 mm in the assay with Proteus vulgaris [11]; 27 mm in the assay with Fusarium solani [12]; 25 mm with Curvularia lunata [13]. In addition, the zone of inhibition at 200 µg/disc in the assay on Aspergillus niger [14] is 20 mm. The MIC in the assay with Staphylococcus aureus [15] was 100 µg/mL (≈ 274 µM); against Bacillus subtilis [16], 200 µg/mL (≈ 548 µM); against Klebsiella pneumoniae [17], 200 µg/mL (≈ 548 µM); in the assay with Proteus vulgaris [18], 200 µg/mL (≈ 548 µM); in the assay with Fusarium solani [19], 200 µg/mL (≈ 548 µM); in the assay with Curvularia lunata [20] it was 200 µg/mL (≈ 548 µM). This compound had an MIC in the assay on Aspergillus niger [21] of 200 µg/mL (≈ 548 µM).

Regarding `Nn1c(CS(=O)(=O)Cc2ccc(Cl)cc2)nnc1-c1ccccc1`, the zone of inhibition at 100 µg/disc in the assay with Staphylococcus aureus [1] was found to be 27 mm; in the assay on Bacillus subtilis [2] it was 28 mm; in the assay with Klebsiella pneumoniae [3], 27 mm; with Proteus vulgaris [4], 26 mm; in the assay on Fusarium solani [5] it was 24 mm; with Curvularia lunata [6] it was 24 mm. The zone of inhibition at 100 µg/disc with Aspergillus niger [7] was 18 mm. The zone of inhibition at 200 µg/disc in the assay on Staphylococcus aureus [8] is 31 mm; with Bacillus subtilis [9], 33 mm; in the assay with Klebsiella pneumoniae [10] it was 29 mm; in the assay with Proteus vulgaris [11], 29 mm; in the assay on Fusarium solani [12], 26 mm; in the assay on Curvularia lunata [13], 27 mm. The zone of inhibition at 200 µg/disc in the assay on Aspergillus niger [14] stood at 20 mm. Further, the MIC in the assay with Staphylococcus aureus [15] amounted to 100 µg/mL (≈ 276 µM); against Bacillus subtilis [16], 100 µg/mL (≈ 276 µM); against Klebsiella pneumoniae [17], 200 µg/mL (≈ 551 µM); against Proteus vulgaris [18], 200 µg/mL (≈ 551 µM); against Fusarium solani [19], 100 µg/mL (≈ 276 µM); with Curvularia lunata [20] it was 200 µg/mL (≈ 551 µM). In the assay with Aspergillus niger [21], this compound came in with an MIC of 200 µg/mL (≈ 551 µM).

`O=S(=O)(Cc1ccccc1)Cc1nnc(-c2ccccc2Cl)s1`: the zone of inhibition at 100 µg/disc came to 26 mm in the assay with Staphylococcus aureus [1]; 25 mm in the assay with Bacillus subtilis [2]; 19 mm in the assay on Klebsiella pneumoniae [3]; 18 mm in the assay on Proteus vulgaris [4]; 20 mm in the assay with Fusarium solani [5]; 19 mm in the assay on Curvularia lunata [6]. Besides, the zone of inhibition at 100 µg/disc with Aspergillus niger [7] stood at 16 mm. Also, the zone of inhibition at 200 µg/disc in the assay with Staphylococcus aureus [8] came to 29 mm; with Bacillus subtilis [9] it was 28 mm; with Klebsiella pneumoniae [10] it was 23 mm; in the assay on Proteus vulgaris [11] it was 22 mm; in the assay on Fusarium solani [12], 23 mm; in the assay with Curvularia lunata [13] it was 21 mm. In addition, in the assay with Aspergillus niger [14], the zone of inhibition at 200 µg/disc was determined as 19 mm. Further, the MIC was 100 µg/mL (≈ 274 µM) against Staphylococcus aureus [15]; 200 µg/mL (≈ 548 µM) against Bacillus subtilis [16]; 200 µg/mL (≈ 548 µM) with Klebsiella pneumoniae [17]; 200 µg/mL (≈ 548 µM) in the assay with Proteus vulgaris [18]; 200 µg/mL (≈ 548 µM) against Fusarium solani [19]; 200 µg/mL (≈ 548 µM) against Curvularia lunata [20]. The MIC in the assay on Aspergillus niger [21] stood at 200 µg/mL (≈ 548 µM).
